Results pooled from the literature.
Lines come from different studies, so protocols differ.
Effect on: metabolic stability
Host: mouse

| Compound | system | conditions | half-life [min] |
| --- | --- | --- | --- |
| NC(=NCCC[C@@H](C(=O)NCc1ccccc1)n1cc(-c2ccc(-c3ccccc3)cc2)nn1)c1ccc([N+](=O)[O-])o1 | liver microsomes | – | 120 |
| NS(=O)(=O)c1nnc(NC(=O)CCC2CC3CCC2C3)s1 (stereo not shown) | liver microsomes | – | 46 |
| O=c1c2c(F)cc(Cl)cc2[nH]c2cccc(Oc3ccc(OC(F)(F)F)cc3)c12 | liver microsomes | 1 µM, pH 7.4 | > 60 |
| O=C(Oc1coc(CSc2ncccn2)cc1=O)c1ccc([N+](=O)[O-])cc1 | liver microsomes | – | < 1 |
| NS(=O)(=O)c1nnc(NC(=O)C2CCCC3(CCCCC3)C2)s1 (stereo not shown) | liver microsomes | – | 58.8 |
| Cc1ccc2[nH]c(=S)n(Cc3cccnc3)c(=O)c2c1 | liver microsomes | 1 µM, pH 7.4 | 4.9 |
| C[C@@H]1CNC[C@H](C)[C@@]1(O)c1ccc(-c2ccnc3[nH]cc(F)c23)cc1F | liver microsomes | – | 30.1 |
| CCN(CC)CCCOc1ccc2c(=O)c3c([nH]c2c1)CCCC3 | liver microsomes | 1 µM, pH 7.4 | > 60 |
| Cc1[nH]c(C)c(S(=O)(=O)Nc2ccc(C(F)(F)F)c(Cl)c2)c1C(=O)N1CCC(F)(F)C1 | liver microsomes | – | 11.7 |
| CCCCCCCCCCCCCCCC(=O)NCCOC(=O)C[C@@H](CN)CC(C)C | liver microsomes | 1 µM, pH 7.4 | 95 |
| CC(C)c1cc(C(=O)NCCN)c2cnn(C(C)C)c2n1 | liver microsomes | – | > 145 |
| O=c1c2cc(Cl)ccc2[nH]c(=S)n1Cc1cccnc1 | liver microsomes | 1 µM, pH 7.4 | 27 |
| Cc1cc(-c2ccnc3[nH]cc(F)c23)ccc1[C@@]1(O)[C@H](C)CNC[C@@H]1C | liver microsomes | – | 8 |
| CC(C)C(=O)OCc1cc2[nH]c(=S)n(Cc3cccnc3)c(=O)c2cc1Cl | liver microsomes | 1 µM, pH 7.4 | < 5 |
| C=CCn1c(=O)c2cnc(Nc3ccc(N4CCN(C)CC4)cc3)nc2n1-c1ccc2c(n1)[C@@](O)(CC)CC2 | liver microsomes | – | 77 |
| O=c1c2cc(Cl)ncc2[nH]c(=S)n1Cc1cccnc1 | liver microsomes | 1 µM, pH 7.4 | 89.7 |

| Compound | system | conditions | half-life [min] |
| --- | --- | --- | --- |
| O=c1c2c([nH]c3cc(OCc4ccc(OC(F)(F)F)cc4)ccc13)CCCC2 | liver microsomes | 1 µM, pH 7.4 | > 60 |
| CC(=O)N1C[C@@H](C)[C@](O)(c2c(C)cc(-c3ccnc4[nH]cc(F)c34)cc2F)[C@@H](C)C1 | liver microsomes | – | 3.5 |
| CCN(CC)CCOc1ccc2c(=O)c3c([nH]c2c1)CCCC3 | liver microsomes | 1 µM, pH 7.4 | > 60 |
| CC(C)n1ncc2c(C(=O)NCC3(C)CNC3)cc(C3CC3)nc21 | liver microsomes | – | > 145 |
| OCc1ccc(-c2nn(Cc3ccccc3)c3ccccc23)o1 | hepatocytes | – | 1.89 |
| Cc1[nH]c(C)c(S(=O)(=O)Nc2ccc(C(F)(F)F)c(Cl)c2)c1C(=O)N(C)C | liver microsomes | – | 3.9 |
| C[C@@H]1CNC[C@H](C)[C@@]1(O)c1ccc(-c2ccnc3[nH]cc(F)c23)cc1Cl | liver microsomes | – | 9.1 |
| O=c1c2ccc(Oc3cccc(OC(F)(F)F)c3)cc2[nH]c2cc(Cl)cc(F)c12 | liver microsomes | 1 µM, pH 7.4 | 57 |
| Nc1nnc(-c2ccccc2O)cc1N1CCN(Cc2ccc(N3CCC(CN4CCN(c5ccc6c(c5)C(=O)N(C5CCC(=O)NC5=O)C6=O)CC4)CC3)c(F)c2)CC1 (stereo not shown) | liver microsomes | 1 mM | 59 |
| CCCCCCOc1ccc2c(=O)c3c([nH]c2c1)CCCC3 | liver microsomes | 1 µM, pH 7.4 | 11.8 |
| CCN(CC)CCNC(=O)c1c(C)[nH]c(/C=C2\C(=O)Nc3ccc(F)cc32)c1C | liver microsomes | – | 17 |
| COc1ccc(Oc2ccc3c(=O)c4c(F)cc(Cl)cc4[nH]c3c2)cc1 | liver microsomes | 1 µM, pH 7.4 | > 60 |
| CCN(CC)CCNC(=O)c1c(C)[nH]c(/C=C2\C(=O)Nc3ccc(F)cc32)c1C | liver microsomes | 1 µM, pH 7.4 | 14 |
| Cc1cc(-c2ccnc3[nH]cc(F)c23)cc(F)c1[C@@]1(O)[C@H](C)CN(C(C)C)C[C@@H]1C | liver microsomes | – | 1.5 |
| CN1CCC(Oc2ccc3c(=O)c4c(F)cc(Cl)cc4[nH]c3c2)CC1 | liver microsomes | 1 µM, pH 7.4 | > 60 |
